Data as given in PMC9073569 (JAMA Network Open, 2022).
Read-outs that look alike come from different tables or passages of the source.

Experiments:
[1] = system: moderate to severe pruritus in patients receiving hemodialysis; experiment: 24-hour Worst Itching Intensity Numerical Rating Scale; type: in vivo, Japanese patients; conditions: week 8; for proportion of 4-point improvement in the NRS score: placebo 36%; for proportion of 3-point improvement in the NRS score: placebo 50%
Outline: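 Adults aged 20 or older with ESKD on hemodialysis 3 times weekly for at least 12 weeks, with weekly mean NRS above 4, were randomized double-blind. Test compound or placebo was given IV after each dialysis session for 8 weeks. Worst itch over the prior 24 h (0–10) was logged daily in an e-diary and averaged weekly. Proportions improving ≥3 or ≥4 points at week 8 were compared with placebo by Fisher exact test.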

[2] = system: patients with pruritus receiving hemodialysis; type: in vivo, Japanese patients; conditions: for Constipation / Death / Malaise / Other serious adverse drug reactions / Pyrexia: placebo 0; for Adverse events leading to Discontinuation / Nausea: placebo 1 (2); for Adverse events leading to Interruption / Arthralgia / Blood pressure decreased / Other serious adverse events: placebo 2 (3); for Dizziness / Procedural hypotension / Somnolence / Vomiting: placebo 3 (5); for Adverse drug reactions / Nasopharyngitis: placebo 7 (11); for Adverse events: placebo 42 (67); for drug-related serious AEs (kind of event): patients recovered after discontinuing or suspending use of the study drug
[3] = Plasma concentrations of difelikefalin; type: in vivo, Japanese patients; conditions: weeks 1, 4, and 7; LC-MS/MS
Outline: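 Test compound was given IV at 0.25, 0.5 or 1.0 μg/kg after each hemodialysis session, 3 times weekly, with volume set by dry weight. Plasma was sampled before the first dialysis (weeks 1, 2, 4, 7, 8), 5 min post-dose (weeks 1, 4, 7), before the second dialysis (weeks 1, 4, 7) and 1 h post-dose (week 7). Assay was LC-MS/MS; summaries included geometric means and geometric CV.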

[4] = cited from earlier work
[5] = system: pruritus in patients receiving hemodialysis; conditions: 0.5, 1.0, and 1.5 μg/kg; previous phase 2 trial in the US; cited from earlier work
[6] = 0.25 μg/kg iv 3 times a week, 8 weeks, n = 61
[7] = 0.5 μg/kg iv 3 times a week, 8 weeks, n = 61
[8] = 1.0 μg/kg iv 3 times a week, 8 weeks, n = 62

With difelikefalin the “proportion of 4-point improvement in the NRS score” value (shortened to “proportion of 4-point improvement”) ([1]; 0.25 μg/kg iv 3 times a week, n = 20 of 59) was 34%, the “proportion of 3-point improvement in the NRS score” value (“proportion of 3-point improvement” for short) ([1]; 0.25 μg/kg iv 3 times a week, n = 31 of 59) was 53% and the “proportion of 4-point improvement” value ([1]; 0.5 μg/kg iv 3 times a week, n = 27 of 53) was 51%. For the same substance, the “proportion of 3-point improvement” value ([1]; 0.5 μg/kg iv 3 times a week, n = 32 of 53) was 60%, the “proportion of 4-point improvement” value ([1]; 1.0 μg/kg iv 3 times a week, n = 23 of 53) was 43% and the “proportion of 3-point improvement” value ([1]; 1.0 μg/kg iv 3 times a week, n = 30 of 53) was 57%. The Constipation [2, 6] was 5 (8) No. (%), the Death [2, 6] was 0 No. (%) and the Malaise [2, 6] was 2 (3) No. (%). For the same substance, the “Other serious adverse drug reactions” value [2, 6] was 0 No. (%), the Pyrexia [2, 6] was 2 (3) No. (%) and the “Adverse events leading to Discontinuation” value [2, 6] was 0 No. (%). For the same substance, the Nausea [2, 6] was 0 No. (%), the “Adverse events leading to Interruption” value [2, 6] was 0 No. (%) and the Arthralgia [2, 6] was 3 (5) No. (%). For the same substance, the Blood pressure decreased [2, 6] was 0 No. (%), the “Other serious adverse events” value [2, 6] was 3 (5) No. (%) and the Dizziness [2, 6] was 3 (5) No. (%). The Procedural hypotension [2, 6] was 4 (7) No. (%), the Somnolence [2, 6] was 2 (3) No. (%) and the Vomiting [2, 6] was 1 (2) No. (%). The Adverse drug reactions [2, 6] was 9 (15) No. (%), the Nasopharyngitis [2, 6] was 8 (13) No. (%) and the Adverse events [2, 6] was 44 (72) No. (%). The “drug-related serious AEs (kind of event)” value ([2]; 0.5 μg/kg group) was “Altered state of consciousness”, the Constipation [2, 7] was 3 (5) No. (%) and the Death [2, 7] was 0 No. (%). For the same substance, the Malaise [2, 7] was 2 (3) No. (%), the “Other serious adverse drug reactions” value [2, 7] was 1 (2) No. (%) and the Pyrexia [2, 7] was 4 (7) No. (%). The “Adverse events leading to Discontinuation” value [2, 7] was 4 (7) No. (%), the Nausea [2, 7] was 1 (2) No. (%) and the “Adverse events leading to Interruption” value [2, 7] was 5 (8) No. (%). For the same substance, the Arthralgia [2, 7] was 5 (8) No. (%), the Blood pressure decreased [2, 7] was 4 (7) No. (%) and the “Other serious adverse events” value [2, 7] was 8 (13) No. (%). The Dizziness [2, 7] was 3 (5) No. (%), the Procedural hypotension [2, 7] was 3 (5) No. (%) and the Somnolence [2, 7] was 3 (5) No. (%). The Vomiting [2, 7] was 1 (2) No. (%), the Adverse drug reactions [2, 7] was 9 (15) No. (%) and the Nasopharyngitis [2, 7] was 6 (10) No. (%). The Adverse events [2, 7] was 47 (77) No. (%), the “drug-related serious AEs (kind of event)” value ([2]; 1.0 μg/kg group) was “obstruction in the small intestine” and the Constipation [2, 8] was 7 (11) No. (%). For the same substance, the Death [2, 8] was 0 No. (%), the Malaise [2, 8] was 4 (6) No. (%) and the “Other serious adverse drug reactions” value [2, 8] was 1 (2) No. (%). The Pyrexia [2, 8] was 0 No. (%), the “Adverse events leading to Discontinuation” value [2, 8] was 5 (8) No. (%) and the Nausea [2, 8] was 4 (6) No. (%). For the same substance, the “Adverse events leading to Interruption” value [2, 8] was 5 (8) No. (%), the Arthralgia [2, 8] was 2 (3) No. (%) and the Blood pressure decreased [2, 8] was 3 (5) No. (%). For the same substance, the “Other serious adverse events” value [2, 8] was 5 (8) No. (%), the Dizziness [2, 8] was 5 (8) No. (%) and the Procedural hypotension [2, 8] was 2 (3) No. (%). For the same substance, the Somnolence [2, 8] was 6 (10) No. (%), the Vomiting [2, 8] was 4 (6) No. (%) and the Adverse drug reactions [2, 8] was 17 (27) No. (%). The Nasopharyngitis [2, 8] was 3 (5) No. (%), the Adverse events ([2]; 1.0 μg/kg iv 3 times a week, 8 weeks, n = 62, P = .02) was 53 (85) No. (%) and the “changes in clinical laboratory tests, vital signs, and 12-lead electrocardiogram” value ([2]; 0.25, 0.5 and 1.0 μg/kg iv 3 times a week, 8 weeks) was “No notable changes”. For the same substance, the “plasma difelikefalin concentrations in relation to body weight classification” value [3] was “No significant differences”, the “transfer to the CNS” value [4] was “limited” and the “dose response in relation to efficacy” value [5] was “no clear dose response”.
